Hck-Nef inh = inhibitors of Nef-activated human Hck kinase, primary screen, biochemical, Z-Lyte FRET, 384-well, Hck-YEEI | Tyrosine-protein kinase HCK (Homo sapiens), P08631 | Recombinant Hck-YEEI plus Nef, Z-Lyte FRET kinase assay | inhibition, % at 20 µM | hit rate 0.68% among 220,000 | AID 463187, 2010;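 active means Hck-Nef kinase inhibition above about 50%, limit read from the data; inactive means inhibition below that limit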;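 further: 0% = DMSO with Hck plus Nef and 100% = Hck alone without Nef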
Runt-SMMHC FRET = inhibitors of RUNX1 Runt–CBFb-SMMHC binding, primary screen, biochemical, FRET, Cerulean-Runt, Venus-CBFb-SMMHC, uHTS; Runt-related transcription factor 1 (Homo sapiens) + Core-binding factor subunit beta …; Cerulean-Runt/Venus-CBFb-SMMHC FRET ratio 530/480, 1 h; inhibition, % at 20 µM; hit rate 0.74% among 220,000; AID 1434, 2008;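 active means mean inhibition across duplicate retests at 20 µM reaching about 50%, limit read from the data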;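 further: 0% = DMSO wells and 100% = wells with excess untagged CBFb-SMMHC; inhibitors lower the FRET ratio by blocking Runt binding to CBFb-SMMHC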
Target sequence (Q01196 whole entry, looked up): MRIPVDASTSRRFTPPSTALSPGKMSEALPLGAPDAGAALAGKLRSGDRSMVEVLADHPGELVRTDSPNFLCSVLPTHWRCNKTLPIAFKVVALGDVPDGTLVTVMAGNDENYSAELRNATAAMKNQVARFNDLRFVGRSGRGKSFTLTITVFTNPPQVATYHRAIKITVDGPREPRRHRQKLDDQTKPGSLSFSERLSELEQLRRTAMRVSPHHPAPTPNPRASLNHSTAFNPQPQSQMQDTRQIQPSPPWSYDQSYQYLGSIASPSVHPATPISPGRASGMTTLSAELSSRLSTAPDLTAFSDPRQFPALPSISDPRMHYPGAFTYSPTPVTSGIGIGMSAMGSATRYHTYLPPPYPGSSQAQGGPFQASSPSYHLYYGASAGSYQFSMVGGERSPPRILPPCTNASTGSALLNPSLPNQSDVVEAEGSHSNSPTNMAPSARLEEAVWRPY
Target sequence (Q13951 whole entry, looked up): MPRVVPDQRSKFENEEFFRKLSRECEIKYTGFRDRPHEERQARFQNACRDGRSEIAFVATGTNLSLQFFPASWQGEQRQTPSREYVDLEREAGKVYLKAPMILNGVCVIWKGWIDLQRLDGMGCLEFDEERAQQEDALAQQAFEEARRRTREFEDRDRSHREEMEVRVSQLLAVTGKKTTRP
CaV13 FRET inh = Disruptors of the CACNA1D IQ motif to Ca2+-dependent inactivation inhibitor domain association, primary screening, Förster resonance energy transfer in intact living … | HEK cells, CFP/YFP FRET ICDI-IQ, plate reader, 10 min; percent FRET-ratio fall versus neutral wells | inhibition, % at 12.3 µM | hit rate 0.098% among 340,000 | AID 743397;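 active means mean replicate inhibition of at least 30% and at least 1% of replicates passing that level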;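 further: 0% = median of the neutral control wells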
Runt-CBFb FRET = inhibitors of RUNX1 Runt–CBFb binding, primary screen, biochemical, FRET, Cerulean-Runt, Venus-CBFb, uHTS | inhibition, % at 20 µM | Runt-related transcription factor 1 (Homo sapiens) + Core-binding factor subunit beta … | AID 1496, 2009 | Cerulean-Runt/Venus-CBFb FRET ratio 530/480, 1 h | hit rate 0.46% among 220,000;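 active means inhibition over about 50% at 20 µM in the single-dose screen, limit read from the data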;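 further: 0% = DMSO wells and 100% = excess unlabeled CBFb competitor control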
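test system = Cerulean-Runt domain fusion protein, energy donor | probe or stimulus = Venus-CBFb binding partner, 100 nM | incubation = two 1 h room-temperature incubations shielded from light | detection = fluorescence energy transfer, 422 nm excitation, 530/480 nm emission | measure = loss of energy transfer signal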
RanGTP-Imp inh = inhibitors of RanGTP-importin-beta interaction, primary screen, biochemical, FRET, CFP-Ran, YFP-importin-beta, homogeneous. Ran GTPase (GTP-bound) - importin-beta complex. cell-free CFP-Ran/YFP-importin-beta FRET ratio. hit rate 1.1% among 300,000. inhibition, % (no concentration beside the values);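 active means more than half of the replicate wells show a fall in the fluorescence ratio signal beyond about 16%, limit read from the data, passing the limit was not always enough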;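 further: 0% = DMSO wells and 100% = Ran loaded with GDP instead of GTP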
YIC counter = YIC intramolecular FRET probe signal interference, dose response, counter-screen for RanGTP-importin-beta inhibitor project, biochemical, fluorescence FRET; shares compounds with RanGTP-Imp inh; Purified YIC probe, intramolecular FRET ratio YFP/CFP; IC50, µM; hit rate 40% among 1,000; AID 435026, 2010;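 active means fitted half-maximal inhibitory concentration no more than tenfold above the top dose tested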
The depositor's hits bear a star; ? = inconclusive; nt = no result shown. Sampled rows, rich in hits. Any-hit rate of the full collection: about 1.5%.

SMILES	Hck-Nef inh	Runt-SMMHC FRET	CaV13 FRET inh	Runt-CBFb FRET	RanGTP-Imp inh	YIC counter
Cc1c(Cl)c(=O)oc2cc(OC(C)C)ccc12	4	1	-5	-1	3	nt
Cn1c(=O)c2c(ncn2CCOc2ccc(F)cc2)n(C)c1=O	nt	nt	-4	nt	16*	>50
COCCNC(=O)C(C)OC(=O)c1cc2occc2n1C (stereo unspecified)	-2	0	nt	2	19*	>50
CCOC(=O)c1c(NC(=O)C2CCCCC2)sc2c1CCN(C(C)C)C2	nt	nt	-7	nt	40*	>50
Cc1sc2ncnc(NCc3cccnc3)c2c1C	6	37	-5	15	37*	>50
CCOC(=O)C1C(c2ccccc2)N(C)OC1(O)C(F)(F)F (stereo unspecified)	1	1	-5	0	-3	nt
O=C(OCCCc1cc2ccccc2c(=O)o1)c1ccc(F)cc1	nt	nt	-11	nt	nt	nt
CC(C)c1ccc(S(=O)(=O)N2CCN(C(=O)C3CCN(C(=O)c4ccc(F)cc4)CC3)CC2)cc1	nt	nt	-10	nt	1	nt
Cc1cc(C(=O)N2CCc3c([nH]c4ccccc34)C2c2c(F)cccc2Cl)no1 (stereo unspecified)	2	2	-4	1	27*	>50
Cc1cc(S(=O)(=O)N2CCN=C2c2ccccc2)c(C)cc1Cl	4	0	-14	-1	3	nt
COc1ccc(NC(=O)c2cc(-c3ccco3)nc3ccccc23)cc1S(=O)(=O)N1CCOCC1	33	-23	-2	22	?	nt
CC(NC(=O)NC1CCCCC1)C(c1cccs1)N1CCN(Cc2ccccc2)CC1 (stereo unspecified)	0	4	-7	-2	0	nt
Cc1noc(C)c1C(=O)Nc1sc2c(c1C(N)=O)CCC2	2	-2	-10	-1	26*	>50
CCN(C(=O)COC(=O)c1ccc([N+](=O)[O-])o1)C1CCCCC1	nt	nt	-2	nt	nt	nt
O=C1OC(COCC#Cc2ccccc2)CN1c1ccccc1 (stereo unspecified)	nt	nt	-5	nt	nt	nt
CCOc1cc(CNc2ccc(N3CCCC3)cc2)cc(Cl)c1OC	18	-2	-3	-4	0	nt
CCn1c(SCC(=O)N(Cc2ccccc2)C2CCS(=O)(=O)C2)nc2ccccc2c1=O (stereo unspecified)	3	0	-6	-2	20*	>50
CCN(/N=C/C=C/c1ccccc1)c1cc(=O)n(C)c(=O)[nH]1	3	1	5	1	27*	>50
CCCN=Cc1sc2ccc(OCC)cc2c1O	2	4	-5	8	5	nt
O=C(NCc1cccs1)C1CCCN(c2ncccn2)C1 (stereo unspecified)	0	-3	nt	0	-2	nt
CCOC(=O)c1c(/N=C/c2ccc(C)cc2O)sc2c1CCN(C)C2	17	-2	4	14	60*	>26
CCn1c(COc2ccc(OC)cc2)nc2ccccc21	2	-2	-4	nt	-2	nt
COc1ccccc1NC(=O)CN1CCN(CC(=O)Nc2ccc(C)c(F)c2)CC1	nt	nt	-16	nt	27*	>50
O=c1[nH]c(-[n+]2ccc3ccccc3c2)c(/C=N/N=C(\[O-])c2ccccc2)s1	nt	nt	-5	nt	25*	>50
CCCCCCN(C(=O)CCCCCN1C(=O)NC(c2ccc(-c3ccccc3)cc2)C(C(=O)OCc2ccccc2)=C1C)C(C(=O)NCCCC)c1ccccn1 (stereo unspecified)	24	-9	-9	-8	3	nt
SMILES	Hck-Nef inh	Runt-SMMHC FRET	CaV13 FRET inh	Runt-CBFb FRET	RanGTP-Imp inh	YIC counter
CNC(=O)c1c(NC(=O)c2ccc(S(=O)(=O)N3CCCC3)cc2)sc2c1CCN(C(C)C)C2	nt	nt	nt	nt	13	nt
O=C(Cc1n[nH]c(=O)c2ccccc12)NCc1ccc(Cl)cc1	11	0	2	2	2	nt
COc1cccc(-c2cc(C(=O)NC3CC3)c3ccccc3n2)c1	nt	nt	-2	nt	19*	>50
COC(=O)c1c(NC(=O)C2COc3ccccc3O2)sc2c1CCN(C(C)=O)C2 (stereo unspecified)	8	3	-5	0	-1	nt
Cc1cccc(-c2nnc(NC(=O)c3ccc(N4C(=O)CCC4=O)cc3)s2)c1	3	-2	-10	-2	17*	>50
COc1cc(C)c(NC(=O)C(=S)NCc2ccccc2)cc1C	19	-7	-1	0	-1	nt
O=C(O)CSc1nnc(-c2ccc(Cl)cc2)n1-c1ccccc1	nt	nt	-5	nt	1	nt
CC1=Nc2ccccc2/C1=C\c1sc(Nc2ccc(C)cc2)nc1O	3	-9	-19	-14	21*	>50
C/C(=C/CCC(C)C1CCC2(C)C3CCC4C(C)(C)C(=O)CCC4(C)C3=CCC12C)C(=O)O (stereo unspecified)	26	1	nt	0	0	nt
O=C(/C=C/c1ccccc1)N1CCN(C(=O)c2ccco2)CC1	-2	0	-8	-1	6	nt
Cc1ccc(CNC(=O)CCCNS(=O)(=O)c2cccc3nonc23)cc1	-1	1	-4	0	-3	nt
CCOc1ccc2nc(N3CCC(C(=O)N4CCN(c5ccccn5)CC4)CC3)sc2c1	-1	3	nt	-7	4	nt
CC1=NC(Nc2nc(C)c3ccccc3n2)=NC(C)(C)C1	-1	5	-5	1	30*	>50
O=C(Nc1ncc(Cc2ccc(C(F)(F)F)cc2)s1)c1ccc(-c2cccc([N+](=O)[O-])c2)o1	0	6	-21	1	-1	nt
Cc1cc(Cl)ccc1C(=O)C1CCCN(C(=O)c2n[nH]c3c2CCCC3)C1 (stereo unspecified)	4	1	-4	-2	21*	>50
O=c1cc(CN2CCN(S(=O)(=O)c3ccc4c(c3)OCCO4)CC2)c2ccc(O)cc2o1	25	102*	-3	102*	46*	6.9*
CCOc1ccc(N2C(=O)C3C4C=CC(CC4)C3C2=O)c([N+](=O)[O-])c1 (stereo unspecified)	2	1	-4	1	20*	>50
Nc1ccc(C2(c3ccc(N)cc3)C(=O)Nc3ccccc32)cc1	-1	1	-10	-1	-2	nt
COC(=O)C1=CN(Cc2ccccc2)C=C(C(=O)OC)C1c1ccc(O)c(OC)c1	nt	nt	-3	nt	28*	>50
Cc1ccc(CNC(=O)c2cccnc2)cc1	nt	nt	-5	nt	21*	>50
O=C(Cc1ccccc1C(=O)O)Nc1cccc2ccccc12	nt	nt	-3	nt	21*	>50
CCn1nccc1C(=O)Nc1cc(Cl)ccc1Cl	5	-6	nt	0	-3	nt
CC(=O)Oc1ccc2c(c1)O/C(=C\c1ccncc1)C2=O	-34	-134	nt	-338	-203	nt

Bioassay records: PubChem, several laboratories
